According to ChEMBL document CHEMBL1165943, “Design and synthesis of new anticancer pyrimidines with multiple-kinase inhibitory effect” (Bioorg Med Chem, 2010):

Tests used:
Assay type in all cases: functional
HL-60(TB) = experiment: Cytotoxicity against human HL-60(TB) cells assessed as cell growth at 10 uM; conditions: Homo sapiens, HL-60; read-out: Activity
Method in brief: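 Single-concentration 10 µM screen of HL-60(TB) within the 60-line panel, grown in RPMI 1640 with 5% FBS. The drug from DMSO stock is incubated 48 h at 37 °C, settled cells are TCA-fixed and SRB-stained, and absorbance is read at 515 nm. Percent growth is reported, and inhibition % is taken as 100 minus growth %.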

K562 = experiment: Cytotoxicity against human K562 cells assessed as cell growth at 10 uM; conditions: Homo sapiens, K562; read-out: Activity
Method in brief: (§1)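 Single-dose screen at 10 μM across the 60-cell-line panel. Cells grown in RPMI 1640 with 5% FBS and 2 mM L-glutamine, seeded at 5,000–40,000 cells/well according to doubling time, and treated 24 h later. Exposure lasted 48 h at 37 °C, 5% CO₂. Adherent cells were fixed with cold TCA, suspension cells were fixed settled, and both were stained with SRB and read at 515 nm. Growth % was recorded, with inhibition % = 100 − growth %.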

SR = experiment: Cytotoxicity against human SR cells assessed as cell growth at 10 uM; conditions: Homo sapiens, SR; read-out: Activity; method in brief: as §1
EKVX = experiment: Cytotoxicity against human EKVX cells assessed as cell growth at 10 uM; conditions: Homo sapiens, EKVX; read-out: Activity
Method in brief: (§2)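 Single-concentration screen at 10 μM across the 60-cell-line panel (nine tissue types); growth percentage recorded per cell line, with inhibition taken as 100 minus growth percentage.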

HOP-62 = experiment: Cytotoxicity against human HOP62 cells assessed as cell growth at 10 uM; conditions: Homo sapiens, HOP-62; read-out: Activity; method in brief: as §2
NCI-H226 = experiment: Cytotoxicity against human NCI-H226 cells assessed as cell growth at 10 uM; conditions: Homo sapiens, NCI-H226; read-out: Activity; method in brief: as §1
NCI-H23 = experiment: Cytotoxicity against human NCI-H23 cells assessed as cell growth at 10 uM; conditions: Homo sapiens, NCI-H23; read-out: Activity; method in brief: as §1
NCI-H460 = experiment: Cytotoxicity against human NCI-H460 cells assessed as cell growth at 10 uM; conditions: Homo sapiens, NCI-H460; read-out: Activity; method in brief: as §1
NCI-H522 = experiment: Cytotoxicity against human NCI-H522 cells assessed as cell growth at 10 uM; conditions: Homo sapiens, NCI-H522; read-out: Activity; method in brief: as §1
COLO 205 = experiment: Cytotoxicity against human COLO205 cells assessed as cell growth at 10 uM; conditions: Homo sapiens, COLO 205; read-out: Activity; method in brief: as §2
HCT-116 = experiment: Cytotoxicity against human HCT116 cells assessed as cell growth at 10 uM; conditions: Homo sapiens, HCT-116; read-out: Activity; method in brief: as §2
HT-29 = experiment: Cytotoxicity against human HT-29 cells assessed as cell growth at 10 uM; conditions: Homo sapiens, HT-29; read-out: Activity; method in brief: as §2
SW-620 = experiment: Cytotoxicity against human SW620 cells assessed as cell growth at 10 uM; conditions: Homo sapiens, SW-620; read-out: Activity; method in brief: as §1
SF-295 = experiment: Cytotoxicity against human SF295 cells assessed as cell growth at 10 uM; conditions: Homo sapiens, SF-295; read-out: Activity; method in brief: as §1
SF-539 = experiment: Cytotoxicity against human SF539 cells assessed as cell growth at 10 uM; conditions: Homo sapiens, SF-539; read-out: Activity; method in brief: as §1
SNB-75 = experiment: Cytotoxicity against human SNB75 cells assessed as cell growth at 10 uM; conditions: Homo sapiens, SNB-75; read-out: Activity; method in brief: as §1
U-251 = experiment: Cytotoxicity against human U251 cells assessed as cell growth at 10 uM; conditions: Homo sapiens, U-251; read-out: Activity; method in brief: as §1
M14 = experiment: Cytotoxicity against human M14 cells assessed as cell growth at 10 uM; conditions: Homo sapiens, M14; read-out: Activity; method in brief: as §1
SK-MEL-2 = experiment: Cytotoxicity against human SK-MEL-2 cells assessed as cell growth at 10 uM; conditions: Homo sapiens, SK-MEL-2; read-out: Activity; method in brief: as §1
SK-MEL-5 = experiment: Cytotoxicity against human SK-MEL-5 cells assessed as cell growth at 10 uM; conditions: Homo sapiens, SK-MEL-5; read-out: Activity; method in brief: as §1
UACC-257 = experiment: Cytotoxicity against human UACC257 cells assessed as cell growth at 10 uM; conditions: Homo sapiens, UACC-257; read-out: Activity; method in brief: as §1
IGROV-1 = experiment: Cytotoxicity against human IGROV1 cells assessed as cell growth at 10 uM; conditions: Homo sapiens, IGROV-1; read-out: Activity; method in brief: as §1
OVCAR-3 = experiment: Cytotoxicity against human OVCAR-3 cells assessed as cell growth at 10 uM; conditions: Homo sapiens, OVCAR-3; read-out: Activity; method in brief: as §1
OVCAR-5 = experiment: Cytotoxicity against human OVCAR5 cells assessed as cell growth at 10 uM; conditions: Homo sapiens, OVCAR-5; read-out: Activity; method in brief: as §1
NCI/ADR-RES = experiment: Cytotoxicity against human NCI/ADR-RES cells assessed as cell growth at 10 uM; conditions: Homo sapiens, NCI/ADR-RES; read-out: Activity; method in brief: as §1
SK-OV-3 = experiment: Cytotoxicity against human SKOV3 cells assessed as cell growth at 10 uM; conditions: Homo sapiens, SK-OV-3; read-out: Activity; method in brief: as §1
786-0 = experiment: Cytotoxicity against human 786-0 cells assessed as cell growth at 10 uM; conditions: Homo sapiens, 786-0; read-out: Activity; method in brief: as §2
A498 = experiment: Cytotoxicity against human A498 cells assessed as cell growth at 10 uM; conditions: Homo sapiens, A498; read-out: Activity; method in brief: as §2
ACHN = experiment: Cytotoxicity against human ACHN cells assessed as cell growth at 10 uM; conditions: Homo sapiens, ACHN; read-out: Activity; method in brief: as §2
CAKI-1 = experiment: Cytotoxicity against human Caki1 cells assessed as cell growth at 10 uM; conditions: Homo sapiens, CAKI-1; read-out: Activity; method in brief: as §2
TK-10 = experiment: Cytotoxicity against human TK10 cells assessed as cell growth at 10 uM; conditions: Homo sapiens, TK-10; read-out: Activity; method in brief: as §1
UO-31 = experiment: Cytotoxicity against human UO31 cells assessed as cell growth at 10 uM; conditions: Homo sapiens, UO-31; read-out: Activity; method in brief: as §1
PC-3 = experiment: Cytotoxicity against human PC3 cells assessed as cell growth at 10 uM; conditions: Homo sapiens, PC-3; read-out: Activity; method in brief: as §1
DU-145 = experiment: Cytotoxicity against human DU145 cells assessed as cell growth at 10 uM; conditions: Homo sapiens, DU-145; read-out: Activity; method in brief: as §2
T47D = experiment: Cytotoxicity against human T47D cells assessed as cell growth at 10 uM; conditions: Homo sapiens, T47D; read-out: Activity; method in brief: as §1
MDA-MB-468 = experiment: Cytotoxicity against human MDA-MB-468 cells assessed as cell growth at 10 uM; conditions: Homo sapiens, MDA-MB-468; read-out: Activity; method in brief: as §1
[1] = Growth inhibition of human NCI60 cells at 10 uM after 48 hrs by sulforhodamine B assay relative to control; conditions: Homo sapiens, NCI60, 48 h; read-out: GI
Method in brief: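 Single 10 µM dose across the 60-line panel for 48 h, with the same culture, TCA fixation and SRB 515 nm read-out. Inhibition % = 100 − growth %, given as the mean over the 60 cell lines.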

Structure (SMILES)	growth at 10 µM (HL-60(TB)) [%]	growth at 10 µM (K562) [%]	growth at 10 µM (SR) [%]	growth at 10 µM (EKVX) [%]	growth at 10 µM (HOP-62) [%]	growth at 10 µM (NCI-H226) [%]	growth at 10 µM (NCI-H23) [%]	growth at 10 µM (NCI-H460) [%]	growth at 10 µM (NCI-H522) [%]	growth at 10 µM (COLO 205) [%]	growth at 10 µM (HCT-116) [%]	growth at 10 µM (HT-29) [%]	growth at 10 µM (SW-620) [%]	growth at 10 µM (SF-295) [%]	growth at 10 µM (SF-539) [%]	growth at 10 µM (SNB-75) [%]	growth at 10 µM (U-251) [%]	growth at 10 µM (M14) [%]	growth at 10 µM (SK-MEL-2) [%]	growth at 10 µM (SK-MEL-5) [%]	also measured
O=C(Nc1cc(C(F)(F)F)cc(C(F)(F)F)c1)Nc1nccc(-c2ccc(Nc3ccccc3)nc2)n1	99.7	93.6	84.6	134	103	104	108	103	94.3	136	93.2	94.4	98.8	137	96.4	90.1	113	94.2	101	107	growth at 10 µM (UACC-257): 112%; growth at 10 µM (IGROV-1): 105%; growth at 10 µM (OVCAR-3): 124%; growth at 10 µM (OVCAR-5): 87%; growth at 10 µM (NCI/ADR-RES): 108%; growth at 10 µM (SK-OV-3): 83.3%; growth at 10 µM (786-0): 112%; growth at 10 µM (A498): 107%; growth at 10 µM (ACHN): 93%; growth at 10 µM (CAKI-1): 102%; growth at 10 µM (TK-10): 123%; growth at 10 µM (UO-31): 91.6%; growth at 10 µM (PC-3): 93.5%; growth at 10 µM (DU-145): 126%; growth at 10 µM (T47D): 110%; growth at 10 µM (MDA-MB-468): 108%; inhibition of growth at 10 µM [1]: -6.98%
c1ccc(-c2ccc(-c3ccnc(Nc4ccc(N(c5ccccc5)c5ccccc5)cc4)n3)cn2)cc1	91.8	94.9	38.7	103	122	115	145	84.4	94	116	40.6	89.5	78.3	124	84.2	102	87.2	90.2	102	118	growth at 10 µM (UACC-257): 106%; growth at 10 µM (IGROV-1): 67.2%; growth at 10 µM (OVCAR-3): 125%; growth at 10 µM (OVCAR-5): 106%; growth at 10 µM (NCI/ADR-RES): 125%; growth at 10 µM (SK-OV-3): 119%; growth at 10 µM (786-0): 71.5%; growth at 10 µM (A498): 96.2%; growth at 10 µM (ACHN): 96.5%; growth at 10 µM (CAKI-1): 83.7%; growth at 10 µM (TK-10): 113%; growth at 10 µM (UO-31): 72.4%; growth at 10 µM (PC-3): 87.1%; growth at 10 µM (DU-145): 115%; growth at 10 µM (T47D): 111%; growth at 10 µM (MDA-MB-468): 105%; inhibition of growth at 10 µM [1]: 0.97%
FC(F)(F)c1cc(Nc2nccc(-c3cccnc3)n2)cc(C(F)(F)F)c1	101	89.6	87.8	102	104	99.6	97.9	103	86.5	119	91.1	92.1	109	103	97.1	95.3	98.7	116	98.2	101	growth at 10 µM (UACC-257): 111%; growth at 10 µM (IGROV-1): 101%; growth at 10 µM (OVCAR-3): 119%; growth at 10 µM (OVCAR-5): 97%; growth at 10 µM (NCI/ADR-RES): 94.7%; growth at 10 µM (SK-OV-3): 106%; growth at 10 µM (786-0): 97.1%; growth at 10 µM (A498): 103%; growth at 10 µM (ACHN): 102%; growth at 10 µM (CAKI-1): 91.5%; growth at 10 µM (TK-10): 106%; growth at 10 µM (UO-31): 101%; growth at 10 µM (PC-3): 105%; growth at 10 µM (DU-145): 106%; growth at 10 µM (T47D): 83.9%; growth at 10 µM (MDA-MB-468): 98.4%; inhibition of growth at 10 µM [1]: -0.32%
